Measurements taken from ChEMBL document CHEMBL4732066, “SP1-independent inhibition of FOXM1 by modified thiazolidinediones” (Eur J Med Chem, 2021).
Calls of active or inactive are those of the source. The rule behind the calls is not given here.

What was measured:
[1] = Downregulation of FOXM1 expression in human MDA-MB-231 cells at 40 uM after 48 hrs by Western blot analysis relative to control; assay type: functional
How it was run: (§1)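 MDA-MB-231 cells (RPMI, 10% FBS, 37 °C, 5% CO2) were treated in 6-well plates and lysed in RIPA buffer for 30 min after ice-cold PBS washes. Protein was quantified by Bradford and equal amounts run on 10% SDS-PAGE, then transferred to nitrocellulose and blocked in 10% milk/TBST for 45 min. Primary antibody was used at 1:1000 at 4 °C overnight, secondary for 45 min at RT, with chemiluminescent detection.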

[2] = target: T1, Forkhead box protein M1 (Homo sapiens) (UniProt Q08050); assay: Inhibition of FOXM1 transcriptional activity in human MDA-MB-231 cells at 40 uM after 12 hrs by luciferase reporter gene assay; assay type: cell-based
T1 sequence (whole entry): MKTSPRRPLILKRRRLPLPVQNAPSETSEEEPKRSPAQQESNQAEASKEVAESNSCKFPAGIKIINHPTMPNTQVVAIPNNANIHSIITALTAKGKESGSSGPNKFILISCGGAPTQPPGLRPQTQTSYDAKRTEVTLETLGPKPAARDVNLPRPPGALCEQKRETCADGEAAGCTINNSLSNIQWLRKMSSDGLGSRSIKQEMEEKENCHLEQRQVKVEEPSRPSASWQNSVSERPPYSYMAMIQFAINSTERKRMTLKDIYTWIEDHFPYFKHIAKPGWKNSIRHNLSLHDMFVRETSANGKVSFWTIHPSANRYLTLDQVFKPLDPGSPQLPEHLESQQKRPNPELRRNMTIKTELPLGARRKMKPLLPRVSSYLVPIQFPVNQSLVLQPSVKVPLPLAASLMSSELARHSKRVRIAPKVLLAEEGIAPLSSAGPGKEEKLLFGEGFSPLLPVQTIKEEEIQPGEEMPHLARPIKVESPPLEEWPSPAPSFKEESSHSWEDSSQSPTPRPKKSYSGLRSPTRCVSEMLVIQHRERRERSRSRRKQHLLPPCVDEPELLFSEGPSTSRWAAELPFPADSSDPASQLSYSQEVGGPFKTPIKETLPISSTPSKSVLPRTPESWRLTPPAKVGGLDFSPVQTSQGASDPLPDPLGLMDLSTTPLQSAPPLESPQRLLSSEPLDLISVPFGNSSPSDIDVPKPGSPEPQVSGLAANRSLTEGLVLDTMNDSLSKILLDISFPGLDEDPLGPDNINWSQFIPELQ
How it was run: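 MDA-MB-231 cells were transiently transfected with equal amounts of 6x-FOXM1 firefly luciferase reporter and empty pGL4.10 backbone. After 24 h, cells were drug-treated for 12 h, PBS-washed and lysed in reporter lysis buffer. Firefly luciferase activity was read on equal total protein per lysate, in triplicate, with significance by one-way ANOVA.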

Forkhead box protein M1 = target: T2, Forkhead box protein M1 (Homo sapiens, UniProt Q08050); assay: Binding affinity to recombinant FOXM1 DBD (unknown origin) expressed in Escherichia coli BL21 (DE3) assessed as disruption of FOXM1-DNA complex preincubated for 1.5 hrs followed by DNA addition measured after 20 mins by EMSA
T2 sequence (Q08050 whole entry): T1 sequence (whole entry)

MDA-MB-231 [3] = assay: Downregulation of SP1 expression in human MDA-MB-231 cells at 80 uM after 24 hrs by Western blot analysis; assay type: functional, cell-based; how it was run: as §1
MDA-MB-231 [4] = assay: Effect on SP1 expression in human MDA-MB-231 cells at 80 uM after 24 hrs by Western blot analysis; assay type: functional, cell-based; how it was run: as §1

| SMILES | inhibition at 40 µM [1] [%] | further results |
| --- | --- | --- |
| Cc1c(C)c2c(c(C)c1O)CCC(C)(COc1ccc(CC3SC(=O)NC3=O)cc1)O2 (stereo unspecified) [TROGLITAZONE] | 80 | inhibition [2]: Active; IC50 (Forkhead box protein M1): 122 µM; Ki (Forkhead box protein M1): 0.052 µM; inhibition (MDA-MB-231 [3]): Active |
| COc1ccc(/C=C2\SC(=O)NC2=O)cc1OCc1ccc(C(F)(F)F)cc1 | 80 | – |
| COC(=O)c1ccc(COc2ccc(/C=C3\SC(=O)NC3=O)cc2OC)cc1 | 80 | – |
| O=C1NC(=O)/C(=C/c2ccc(OCc3ccc(C(F)(F)F)cc3)cc2)S1 | > 90 | – |
| COC(=O)c1ccc(COc2ccc(/C=C3\SC(=O)NC3=O)cc2[N+](=O)[O-])cc1 | 80 | – |
| O=C1NC(=O)/C(=C/c2ccc(OCc3ccc([N+](=O)[O-])cc3)c([N+](=O)[O-])c2)S1 | 80 | – |
| COc1cc(/C=C2\SC(=O)NC2=O)ccc1OCc1ccc([N+](=O)[O-])cc1 | 80 | – |
| O=C1NC(=O)/C(=C/c2ccc(OCc3ccc([N+](=O)[O-])cc3)cc2)S1 | 80 | – |
| COc1cc(/C=C2\SC(=O)NC2=O)ccc1OCc1ccc(C(F)(F)F)cc1 | > 90 | Activity (MDA-MB-231 [4]): inactive |
| COc1ccc(/C=C2\SC(=O)NC2=O)cc1OCc1ccc([N+](=O)[O-])cc1 | > 90 | – |
| Nc1c(C(=O)Nc2ccc(F)cc2)sc2nc(-c3cccs3)cc(C(F)(F)F)c12 | 80 | – |
